PKA-R2B activ = activators of human PKA-R2B complex; P22694+P31323; PKA-R2B holoenzyme dissociation, Cy5-IP20 fluorescence polarization; R2B truncated from residue 108, S112A mutant; 0% DMSO only, 100% 113 µM cGMP; activation, % at 11.4 µM; 340,000 tested, 0.079% active;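 active = activation above a cutoff set at the mean over all compounds plus 3 SD, cut at about 18% in these data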;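 note: higher means more holoenzyme dissociation and a rise in polarization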
APJ antagonist = antagonists of human APJ apelin receptor. P35414. CHO-K1 APJ beta-arrestin complementation, luminescence. inhibition, % at 20 µM. 330,000 tested, 0.32% active. AID 2521;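 active = inhibition above about 40% at 20 µM, limit read from the data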;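 note: cells challenged with 10 nM apelin-13 agonist together with compound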
Target sequence (P35414 whole entry, looked up): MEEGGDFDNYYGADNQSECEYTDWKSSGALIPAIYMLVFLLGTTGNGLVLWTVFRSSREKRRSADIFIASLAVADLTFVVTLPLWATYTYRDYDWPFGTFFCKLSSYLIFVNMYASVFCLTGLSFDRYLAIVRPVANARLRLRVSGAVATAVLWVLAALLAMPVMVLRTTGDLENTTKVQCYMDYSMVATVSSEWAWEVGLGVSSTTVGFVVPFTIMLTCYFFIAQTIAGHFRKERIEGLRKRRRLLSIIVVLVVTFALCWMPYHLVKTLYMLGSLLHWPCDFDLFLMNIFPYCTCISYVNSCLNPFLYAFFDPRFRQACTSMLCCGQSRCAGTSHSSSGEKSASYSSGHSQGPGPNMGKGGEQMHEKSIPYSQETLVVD
CXCR6 block = CXCR6 (human) receptor inhibition | O00574 | CHO-K1 PathHunter CXCR6 beta-arrestin, luminescence | inhibition, % at 20 µM | 360,000 tested, 0.36% active; in the data active = inhibition above about 34%, passing the limit was not always enough;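 note: antagonist mode with CXCL16 agonist at 10 nM final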
CCR6 antag = antagonists of human CCR6 receptor. CHO-K1 CCR6 PathHunter beta-arrestin, luminescence, CCL20-stimulated. inhibition, % at 20 µM. P51684. 340,000 tested, 0.49% active. AID 493098;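 active = compounds whose inhibition of the agonist-driven luminescence signal at 20 µM reaches about 50%, limit read from the data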;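 note: cells stimulated with CCL20 at 14 nM final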
APJ agonist = activates the human apelin receptor APJ; activation, % at 20 µM; AID 2520; 330,000 tested, 0.11% active; CHO-K1 APJ PathHunter beta-arrestin, luminescence; 0% DMSO wells, 100% apelin; P35414;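 active = activation more than six SD over the plate average, tested at 20 µM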
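system = engineered CHO-K1 APJ arrestin reporter cells | input = 1000 cells per well | timing = overnight seeding, 90 min compound at 25 °C, 1 h detection | measured by = enzyme-fragment complementation luminescence | read-out = beta-arrestin recruitment to APJ as agonist activity, luminescent signal | control set = negative DMSO alone, positive Apelin-13 at 10 nM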
PKA-R1A act = activators of PKA-R1A complex; PKA-R1A dissociation, Cy5-IP20 fluorescence polarization; scaled: DMSO 0%, 113 µM cGMP 100%; activation, % at 11.4 µM; 340,000 tested, 0.083% active; AID 504707;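 active = percent activation above the mean of all tested compounds plus 3 SD, cut at about 19% in these data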;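 note: higher means more PKAc released from R1A so a rise in polarization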
Hits are given with their value. A selection: hits, their analogues and other compounds. The true share with any hit is near 0.88%.

c1ccc(-c2nc(N3CCN(c4ccccc4)CC3)nc(-n3ccnc3)n2)cc1 was read as PKA-R2B activ inactive, APJ antagonist inactive, CXCR6 block inactive, CCR6 antag inactive, APJ agonist inactive and PKA-R1A act inactive.
`COC(=O)[C@]12CCCCC=C1N(Cc1ccco1)C(=O)[C@H](CC(=O)NCc1ccc(OC)c(OC)c1)C2` gave CXCR6 block inactive.
Screening CCOc1ccc(C(=O)NC(=S)Nc2ccc(NC(=O)CC)cc2)cc1[N+](=O)[O-] returned PKA-R2B activ inactive, APJ antagonist inactive, CXCR6 block inactive, CCR6 antag 56, APJ agonist inactive and PKA-R1A act inactive.
For COc1ccc(NC(=S)NC(=O)/C=C/c2ccccc2)cc1 the results were PKA-R2B activ inactive, APJ antagonist inactive, CXCR6 block inactive, CCR6 antag inactive, APJ agonist inactive and PKA-R1A act inactive.
For COc1ncc(-c2c(-c3ccccc3OC)sc3ccccc23)cn1 the results were CXCR6 block inactive.
`O=[N+]([O-])c1c(NCCCO)cc(SCc2ccco2)c2nonc12` gave PKA-R2B activ inactive, APJ antagonist inactive, CXCR6 block inactive, CCR6 antag 63, APJ agonist inactive and PKA-R1A act inactive.
CCN1C(=O)/C(=C/C=C2/Sc3ccc4ccccc4c3N2CCO)SC1=S was read as PKA-R2B activ inactive, APJ antagonist inactive, CXCR6 block inactive, CCR6 antag 51, APJ agonist inactive and PKA-R1A act inactive.
O=C(Nc1ccccc1)C1=C(c2ccccc2)S(=O)(=O)CCS1(=O)=O was read as PKA-R2B activ inactive, CXCR6 block inactive, CCR6 antag 51 and PKA-R1A act inactive.
O=C(Cn1ccccc1=S)c1ccc(Cl)c(Cl)c1 was read as APJ antagonist inactive, CXCR6 block inactive, CCR6 antag inactive and APJ agonist inactive.
`O=[N+]([O-])c1cc(CN2CCN(c3ccccc3)CC2)c(O)c2ncccc12` gave PKA-R2B activ inactive, APJ antagonist inactive, CXCR6 block 56.0, CCR6 antag 75.4, APJ agonist inactive and PKA-R1A act inactive.
COC(CNC(=O)c1cc(C(=O)c2c(-c3c(Cl)cccc3Cl)noc2C)c[nH]1)OC was read as PKA-R2B activ inactive, APJ antagonist inactive, CXCR6 block 70.6, CCR6 antag inactive, APJ agonist inactive and PKA-R1A act inactive.
`Cc1cc(C)c2cccc(NC(=S)NC(=O)c3ccccc3)c2n1` gave PKA-R2B activ inactive, APJ antagonist inactive, CXCR6 block inactive, CCR6 antag 69, APJ agonist inactive and PKA-R1A act inactive.
Cc1ccn2c(Cc3ccccc3)c(-c3ccc(F)cc3)nc2c1 was read as PKA-R2B activ inactive, CXCR6 block inactive and PKA-R1A act inactive.
O=C(CCCc1ccccc1)NCc1ccc2c(c1)OCO2 was read as PKA-R2B activ inactive, APJ antagonist inactive, CXCR6 block inactive, CCR6 antag inactive, APJ agonist inactive and PKA-R1A act inactive.
`N/C(=N\OC(=O)c1cccc(Cl)c1)c1ccccn1` gave PKA-R2B activ inactive, APJ antagonist inactive, CXCR6 block inactive, CCR6 antag inactive, APJ agonist inactive and PKA-R1A act inactive.
For C=CCC(C(=O)OC)(C(=O)OC)c1ccc(C(F)(F)F)cc1[N+](=O)[O-] the results were PKA-R2B activ inactive, APJ antagonist inactive, CXCR6 block inactive, CCR6 antag inactive, APJ agonist inactive and PKA-R1A act inactive.
Screening O=C(CCOc1ccccc1)OCC(=O)c1cc2ccccc2o1 returned PKA-R2B activ inactive, APJ antagonist inactive, CXCR6 block inactive, CCR6 antag 85, APJ agonist inactive and PKA-R1A act inactive.
For COc1cc(/C=C2\CC/C(=C\c3cc(OC)c(O)c(OC)c3)C2=O)cc(OC)c1O the results were PKA-R2B activ inactive, APJ antagonist inactive, CXCR6 block 42, CCR6 antag 55, APJ agonist inactive and PKA-R1A act inactive.
Screening Nc1c(C(=O)Nc2ccccc2)sc2nc3c(c(-c4ccco4)c12)CCC3 returned PKA-R2B activ inactive, APJ antagonist inactive, CXCR6 block inactive, CCR6 antag inactive, APJ agonist inactive and PKA-R1A act inactive.
Screening COCCN(C(=O)c1csnn1)C(C(=O)NC1CCCC1)c1ccc(C)cc1 (stereo not given) returned PKA-R2B activ inactive, APJ antagonist inactive, CXCR6 block inactive, CCR6 antag inactive, APJ agonist inactive and PKA-R1A act inactive.
For C=CC(=O)N1C/C(=C/c2ccc(F)cc2)C(=O)/C(=C\c2ccc(F)cc2)C1 the results were PKA-R2B activ inactive, CXCR6 block 72.3, CCR6 antag 83.9 and PKA-R1A act inactive.
O=C(CNC(=S)NC(=O)c1ccc(F)cc1)c1ccccc1 was read as PKA-R2B activ inactive, APJ antagonist inactive, CXCR6 block inactive, CCR6 antag inactive, APJ agonist inactive and PKA-R1A act inactive.
`CN(Cc1cn(Cc2cccc(C(F)(F)F)c2)nn1)C1CN(Cc2cn(Cc3cccc(C(F)(F)F)c3)nn2)S(=O)(=O)C1` (stereo not given) gave CXCR6 block inactive.
Screening CC(=NO)C1CCC2C3CCC4=CC(=NO)CCC4(C)C3C(=O)CC12C (stereo not given) returned PKA-R2B activ inactive, CXCR6 block inactive, CCR6 antag inactive and PKA-R1A act inactive.
For CCN(CC)c1ccc(C(=C2C=CC(=[N+](CC)CC)C=C2)c2ccccc2)cc1 the results were PKA-R2B activ inactive, CXCR6 block 102.8, CCR6 antag 116.7 and PKA-R1A act inactive.
For CCOC(=O)/C(=C\c1cccnc1)C(=O)c1cc(C(C)=O)c(Nc2ccccc2)s1 the results were PKA-R2B activ inactive, APJ antagonist 69, CXCR6 block 93, CCR6 antag 100, APJ agonist inactive and PKA-R1A act inactive.
Screening COC(=O)[C@@H]1[C@@H](C#N)C2(c3ccccc3-c3ccccc32)N(c2ccc(Cl)cc2)N1C#N returned PKA-R2B activ inactive, APJ antagonist inactive, CXCR6 block 52, CCR6 antag inactive, APJ agonist inactive and PKA-R1A act inactive.
Screening CC(=O)Nc1cc(-c2ccc(S(C)(=O)=O)cc2)cn2c(-c3ccc(F)c(Cl)c3)cnc12 returned CXCR6 block inactive.
O=C1/C(=C\c2ccc(O)cc2)SC(=S)N1c1cccnc1 was read as PKA-R2B activ inactive, APJ antagonist 57, CXCR6 block 49, CCR6 antag 64, APJ agonist inactive and PKA-R1A act inactive.
For CN1C(=O)[C@H]2[C@@H](/C=C/c3ccccc3)N3C(=O)CN(CC4CC4)C(=O)[C@@]3(C)[C@H]2C1=O the results were PKA-R2B activ inactive, APJ antagonist inactive, CXCR6 block inactive, CCR6 antag inactive, APJ agonist inactive and PKA-R1A act inactive.
N=C1C=CC(=C(c2ccc(N)cc2)c2ccc(N)cc2)C=C1 was read as PKA-R2B activ inactive, CXCR6 block inactive, CCR6 antag 51 and PKA-R1A act inactive.
Screening Cc1ccccc1NC(=S)NC(=O)c1cc(-c2ccccc2)nc2ccccc12 returned PKA-R2B activ inactive, APJ antagonist inactive, CXCR6 block inactive, CCR6 antag 56, APJ agonist inactive and PKA-R1A act inactive.

Screening results (PubChem)
